Compound activity (PubChem)
MrgX1 ag: human MrgX1 receptor agonism, primary screen | B-score at 10 µM | MrgX1-HEK293 cells, Fluo-4 calcium fluorescence, agonist mode; stronger effect = higher value | AID 588627 | Q96LB2 | actives 0.44% (n = 310,000);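 active = calcium response B-score plate-corrected fluorescence ratio at least 3 library SD, with starting fluorescence B-score inside 5 SD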
Target sequence (Q96LB2 whole entry, looked up): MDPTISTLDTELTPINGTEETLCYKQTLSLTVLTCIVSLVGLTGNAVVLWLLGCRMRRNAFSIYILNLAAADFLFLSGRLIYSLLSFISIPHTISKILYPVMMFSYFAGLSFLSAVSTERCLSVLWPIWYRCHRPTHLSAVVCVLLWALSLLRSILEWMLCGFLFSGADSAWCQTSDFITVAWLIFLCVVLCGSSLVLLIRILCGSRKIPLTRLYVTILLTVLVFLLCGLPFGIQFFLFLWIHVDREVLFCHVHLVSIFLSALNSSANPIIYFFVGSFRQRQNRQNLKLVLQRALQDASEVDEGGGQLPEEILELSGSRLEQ
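Test system: HEK293 cells stably expressing human MrgX1 receptor; amount: 15,000 cells per well; doses: compound delivered in addition one of three; times: overnight plating before 1 h dye loading; detection: Fluo-4 NW calcium-flux fluorescence, kinetic read; read-out basis: B-scored fluorescence response ratio; controls: positive and negative controls per plate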
MrgX1 PAM: human MrgX1 positive allosteric modulation, primary screen | MrgX1-HEK293, Fluo-4 calcium flux, FDSS; stronger effect = higher value | actives 0.63% (n = 310,000) | B-score at 10 µM;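 active = plate-corrected calcium response at least 3 library SD above typical, normal starting fluorescence, not activating the receptor alone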;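 note: compound read alongside a low EC10 to EC30 dose of BAM8-22 agonist; peak minus trough fluorescence over baseline measured at the second addition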
MrgX1 antag: antagonists of human MrgX1 receptor; actives 1.3% (n = 310,000); B-score at 10 µM; Q96LB2; MRGX1-HEK293 calcium flux, Fluo-4, BAM8-22 antagonism; stronger effect = lower value;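 active = calcium-response B-score plate-corrected more than 3 library SD below zero, starting fluorescence within 5 deviations, no agonist response on first addition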;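 note: peak minus trough fluorescence over baseline after final BAM8-22 challenge near maximal dose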
RGS4 block: inhibitors of human RGS4; actives 0.45% (n = 310,000); HEK293 M3R/RGS4 inducible, Fluo-4 calcium flux; stronger effect = higher value; triggered by carbachol at its EC20; AID 463165; P49798; B-score at 10 µM;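 active = B-score, a plate-corrected calcium signal, over three deviations above library mean, with baseline fluorescence within five deviations of library mean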;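 note: RGS4 expression induced by doxycycline in cells with stable M3 receptor; B-score is computed from the integrated fluorescence ratio over baseline after carbachol; higher B-score means a larger calcium signal and so more RGS4 inhibition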
Target sequence (P49798 whole entry, looked up): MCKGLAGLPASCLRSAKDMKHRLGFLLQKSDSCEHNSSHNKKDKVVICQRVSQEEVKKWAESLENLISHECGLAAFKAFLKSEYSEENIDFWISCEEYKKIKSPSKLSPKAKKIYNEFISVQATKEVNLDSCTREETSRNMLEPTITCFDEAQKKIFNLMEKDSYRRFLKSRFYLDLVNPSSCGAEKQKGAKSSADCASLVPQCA
RGS4 act: potentiators or activators of RGS4; AID 463111; HEK293 M3R/inducible RGS4, carbachol calcium flux Fluo4; stronger effect = lower value; B-score at 10 µM; actives 0.92% (n = 310,000);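 active = B-score of the integrated calcium signal more than 4 SD below the library mean, with starting fluorescence not abnormally high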;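 note: negative B-score means reduced calcium response which marks RGS4 activation or potentiation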
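Assay system: HEK293 FlpIn-TREx cells, stable M3R, doxycycline-inducible RGS4 / Probe or stimulus: carbachol, ECmax concentration / Times: overnight RGS4 induction, 30 min dye load 37 °C, 20 min compound RT / Signal: kinetic calcium fluorescence imaging with Fluo4-AM dye, 2 µM / Measure: Agonist-evoked peak-minus-minimum fluorescence over baseline, integrated ratio, B score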
A number is an active result; - = inactive; . = no result shown. Sampled rows, rich in hits. Any-hit rate of the full collection: about 3.5%.

SMILES	MrgX1 ag	MrgX1 PAM	MrgX1 antag	RGS4 block	RGS4 act
Cc1cc2nsnc2c(S(=O)(=O)N2CCN(C)CC2)c1C	-	-	-	-	-
CCN(CC)S(=O)(=O)c1ccc(-c2nnc(SCC(=O)Nc3cc(OC)cc(OC)c3)o2)cc1	-	-	-4.6	-	-
CC(=O)N1c2c(cc(Br)cc2S(=O)(=O)N2CCN(c3ccccc3F)CC2)CC1C (stereo unspecified)	-	-	-7.75	-	-
CCOc1ccc(NC(=O)CSc2nnc(Cc3cccn3C)n2-c2ccc(OC)cc2)cc1	-	-	-5.7	-	-
COc1ccc(OC)c(/C=C2/Sc3ccccc3C2=O)c1	-	8.7	-	-	-
C=CCN1C(=O)S/C(=C/c2ccsc2)C1=O	-	-	-	-	-
CCOc1ccccc1C(=O)OCC(=O)NCCNC(=O)COC(=O)c1ccccc1OCC	-	-	-	-	-
O=C(Nc1cccnc1)Nc1cccc([N+](=O)[O-])c1	-	-	-5.2	-	-
COc1ccccc1CNC(=O)c1nn(-c2ccc(C)cc2)c(=O)c2c1c1ccccc1n2C	-	-	-8.04	-	-
CC(c1ccccc1)C1C(C#N)=C(N)OC2=C1C(=O)CC(C)(C)C2 (stereo unspecified)	-	-	-	-	-
COc1ccc(CN(CCC(c2ccccc2)c2ccco2)C(=O)c2ccco2)cc1 (stereo unspecified)	-	-	-	-	-8.2
NC(=S)N/N=C/c1c[nH]c2ccc(OCc3ccccc3)cc12	-	-	-	-	-7.12
O=c1c(-c2ccccc2)c(-c2ccccc2)oc2cc(O)cc(O)c12	-	-	-	-	-
CCOc1ccc(C(=O)Nc2cc(-c3nc4ccccc4[nH]3)ccc2C)cc1[N+](=O)[O-]	-	-	-	-	-7.08
CN(C)CCN(Cc1ccccc1)c1ccnc(N(C)C)c1C#N	-	-	-	-	-
S=C(NCc1cccnc1)Nc1cccc(Cl)c1	-	-	-	-	-
CCN(CC)c1ccc(/C=C(\C#N)C(=O)c2ccc(Br)cc2)cc1	30	-	-	-	-
COc1cccc(N2C(=NC(=O)C3CCCO3)SC3CS(=O)(=O)CC32)c1 (stereo unspecified)	-	-	-	-	-
C=CCNCc1ccccc1[N+](=O)[O-]	-	-	-	-	-
N#Cc1c(-n2cccc2/C=N/O)sc2c1CCCC2	32	-	-	-	-
O=C1NC(=S)N/C1=C/c1cc([N+](=O)[O-])ccc1O	-	12	-	-	-
Cc1cccc(N2CCN(C(=O)COc3cc(=O)n(C)c4ccccc34)CC2)c1C	-	-	-	-	-
Cc1ccc(-c2cc(=O)c3cc(Cl)ccc3[nH]2)cc1	-	-	-	-	-
CC(=O)Nc1sc2c(c1-c1nc3ccccc3s1)CCN(C(C)C)C2	27	-	-	.	.
CCCC1=Nc2cc(C(=O)N3CCN(c4ccccn4)CC3)ccc2Sc2ccc(C)cc21	-	-	-	-	-7.5
SMILES	MrgX1 ag	MrgX1 PAM	MrgX1 antag	RGS4 block	RGS4 act
COc1ccc2c(c1)[nH]c1c(N3CCN(Cc4ccc5c(c4)OCO5)CC3)ncnc12	-	-	-6.1	-	-
S=C(NCc1ccccc1)NN1CCOCC1	-	-	-	-	-
O=S(=O)(Nc1ncn[nH]1)c1ccc2ccccc2c1	-	-	-	-	-
Cc1ccccc1-n1c(C)nnc1SCC(=O)N(C)C1CCS(=O)(=O)C1 (stereo unspecified)	-	-	-	-	-
O=C(c1ccc(Cl)cc1)C(CN1CCCCC1)c1ccccc1 (stereo unspecified)	-	-	-	-	-8.3
COc1ccc(N=Cc2c(O)n(-c3cccc(C)n3)c(=O)c3ccccc23)c(OC)c1	-	-	-	-	-
CN(C)S(=O)(=O)c1cccc(NC(=O)CSc2cccc3cccnc23)c1	-	-	-	-	-7.3
CCN(CCCNC(=O)CCCCn1c(=O)[nH]c2ccccc2c1=O)c1ccccc1	-	-	-5	-	-
S=C(Nc1ccc(Cl)cc1Cl)Nc1ccccc1Oc1ccccc1	-	-	-	-	-
CCN(CC(=O)Nc1ccc2c(c1)OCCO2)C(=O)C1CC(=O)N(c2ccc(OC)cc2OC)C1 (stereo unspecified)	-	-	-	-	-
CCC(C(=O)O/N=C(\N)c1cccc(C)c1)c1ccccc1 (stereo unspecified)	-	-	-	-	-9.5
Cc1ccc([C@@H]2CC=C(C(=O)O)[C@H](c3ccccc3F)N2S(=O)(=O)c2ccc(C)cc2)cc1	-	8.93	-	.	.
COc1ccc(CCN2C(=NC(=O)CCC(=O)O)SC3CS(=O)(=O)CC32)cc1OC (stereo unspecified)	-	-	-5.22	-	-
O=C1/C(=C/c2c[nH]c3ccccc23)CCC/C1=C\c1c[nH]c2ccccc12	-	8.6	-	-	-
Cc1ccc(-c2nc(CS(=O)(=O)CC(=O)NCCN3CCCC3)c(C)o2)cc1	-	-	-	-	-
COc1cc(CNC(C)(C)C)cc(Br)c1OCc1cccs1	-	-	-6.1	-	-
O=C(N/N=C/c1ccc(-c2ccccc2[N+](=O)[O-])o1)[C@H]1C[C@@H]1c1ccccc1	-	-	-	-	-
COc1cc(C(=O)N/N=C/c2ccc(OC(=O)c3ccccc3Cl)cc2)ccc1O	-	-	-	-	-10.5
Cc1c2cnn(CC(=O)NCCCN3CC(C)CC(C)C3)c(=O)c2c(C)n1Cc1ccccc1Cl (stereo unspecified)	-	-	-6.89	-	-
Cc1ccc(NC(=O)CN(C)S(=O)(=O)c2cccc3nsnc23)cc1C	-	-	-	-	-
CS(=O)(=O)c1ccccc1C(=O)Nc1cccc2ncccc12	-	-	-	-	-
c1ccc(C[n+]2ccc3ccccc3c2)cc1	-	-	-	-	-7.9
COc1ccc(-c2oc3ncnc(NCCCN4CCOCC4)c3c2-c2ccc(OC)cc2)cc1	-	-	-	-	-
O=C(NCCN1CCOCC1)c1ccc2c(c1)N(Cc1ccc(Cl)cc1)C(=O)CS2	-	-	-	-	-7.26
COc1ccc(F)cc1S(=O)(=O)Nc1cc2c3c(c1)CCN3C(=O)CC2	-	-	-	-	-
CCN(CC)S(=O)(=O)c1ccc(N2CCN(S(=O)(=O)c3ccccc3)CC2)nc1	.	.	.	-	-
CC(C)(C)c1ccc(OCC(O)CN2CCc3ccccc3C2)cc1 (stereo unspecified)	-	-	-	-	-
